Test results published in ChEMBL document CHEMBL1240487, “Discovery of a potent, selective, and orally bioavailable pyridinyl-pyrimidine phthalazine aurora kinase inhibitor” (J Med Chem, 2010).
Values belong to the molecule of their own block, whether it stands above or below them. Calls of active or inactive are those of the source. The rule behind the calls is not given here.

How the values were obtained:
[1] = molecular target: Cyclin-dependent kinase 2 (Homo sapiens, UniProt P24941); assay: Inhibition of CDK2 by HTRF assay
Outline: (§1)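 Enzyme inhibition was run with ATP at its Km for each kinase. Values are averages of at least two determinations.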

[2] = Oral bioavailability in Sprague-Dawley rat at 2 mg/kg; type: ADME, organism-based; settings: in vivo
[3] = molecular target: Tyrosine-protein kinase ABL1 (Homo sapiens, UniProt P00519); assay: Inhibition of Abl by HTRF assay; outline: as §1
[4] = molecular target: Mast/stem cell growth factor receptor Kit (Homo sapiens, UniProt P10721); assay: Inhibition of c-Kit by HTRF assay; outline: as §1
[5] = molecular target: Proto-oncogene tyrosine-protein kinase Src (Homo sapiens, UniProt P12931); assay: Inhibition of Src by HTRF assay; outline: as §1
Aurora kinase B = Aurora kinase B (Homo sapiens, UniProt Q96GD4); assay: Inhibition of aurora B in human HeLa cells assessed as reduction of histone H3 phosphorylation at Ser10 at 0.313 uM after 24 hrs by flow cytometry
Mus musculus = assay: Inhibition of aurora B in human COLO205 cells xenografted in CD1 mouse assessed as reduction of phosphorylated histone H3 level at 50 mg/kg, po after 3 to 6 hrs by immunofluorescence-based flow cytometry; type: functional; settings: CD1, COLO 205
Outline: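 Mice carried established COLO 205 xenografts of about 300 mm3 and received a single oral dose of vehicle or 50 mg/kg (N = 12 per group). Tumors were harvested at 3, 6 and 24 h (N = 4 per time point). p-Histone H3 was measured by immunofluorescence-based flow cytometry as the percentage of positive cells in G2/M. Groups were compared with ANOVA and Scheffe's post hoc test against vehicle.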

[6] = molecular target: Ribosomal protein S6 kinase alpha-5 (Homo sapiens, UniProt O75582); assay: Inhibition of MSK1 by HTRF assay; outline: as §1
[7] = Protein binding in mouse plasma at 10 uM by ultrafiltration; type: ADME, cell-free; settings: read-out: PPB

Chain of Mast/stem cell growth factor receptor Kit (P10721 whole entry): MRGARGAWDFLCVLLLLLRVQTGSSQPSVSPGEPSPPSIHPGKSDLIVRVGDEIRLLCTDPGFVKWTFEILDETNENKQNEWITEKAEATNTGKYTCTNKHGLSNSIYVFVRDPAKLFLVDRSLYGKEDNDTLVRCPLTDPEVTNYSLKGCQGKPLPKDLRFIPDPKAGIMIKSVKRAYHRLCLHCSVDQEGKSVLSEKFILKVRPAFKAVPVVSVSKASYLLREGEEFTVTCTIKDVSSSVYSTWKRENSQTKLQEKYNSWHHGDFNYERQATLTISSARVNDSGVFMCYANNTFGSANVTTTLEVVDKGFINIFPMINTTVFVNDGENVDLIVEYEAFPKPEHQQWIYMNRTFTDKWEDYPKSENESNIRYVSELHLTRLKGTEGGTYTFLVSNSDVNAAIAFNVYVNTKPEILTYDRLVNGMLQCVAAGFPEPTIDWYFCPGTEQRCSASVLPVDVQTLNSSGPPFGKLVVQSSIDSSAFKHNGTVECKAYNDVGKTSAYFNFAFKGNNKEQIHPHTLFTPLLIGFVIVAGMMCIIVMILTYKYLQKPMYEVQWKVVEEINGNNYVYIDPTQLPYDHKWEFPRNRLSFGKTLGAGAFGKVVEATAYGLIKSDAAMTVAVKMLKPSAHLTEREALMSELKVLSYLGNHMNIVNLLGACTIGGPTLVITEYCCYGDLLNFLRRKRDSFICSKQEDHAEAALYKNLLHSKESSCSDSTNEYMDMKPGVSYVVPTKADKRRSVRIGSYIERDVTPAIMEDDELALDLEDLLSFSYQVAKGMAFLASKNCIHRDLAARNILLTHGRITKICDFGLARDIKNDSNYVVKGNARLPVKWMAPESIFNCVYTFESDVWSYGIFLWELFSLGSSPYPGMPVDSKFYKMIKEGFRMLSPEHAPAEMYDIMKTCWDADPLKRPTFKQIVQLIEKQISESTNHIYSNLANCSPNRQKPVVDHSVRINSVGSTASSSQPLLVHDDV
Chain of Aurora kinase B (Q96GD4 whole entry): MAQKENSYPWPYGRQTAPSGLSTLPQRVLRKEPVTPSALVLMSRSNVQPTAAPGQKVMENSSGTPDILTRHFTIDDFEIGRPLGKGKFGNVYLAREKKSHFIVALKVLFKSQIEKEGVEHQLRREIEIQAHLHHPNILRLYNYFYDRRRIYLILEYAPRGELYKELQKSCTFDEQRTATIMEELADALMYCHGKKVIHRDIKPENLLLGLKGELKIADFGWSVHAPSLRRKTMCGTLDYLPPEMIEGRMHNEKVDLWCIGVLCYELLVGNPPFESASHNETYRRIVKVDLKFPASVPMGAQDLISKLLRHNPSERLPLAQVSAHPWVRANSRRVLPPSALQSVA
Chain of Ribosomal protein S6 kinase alpha-5 (O75582 whole entry): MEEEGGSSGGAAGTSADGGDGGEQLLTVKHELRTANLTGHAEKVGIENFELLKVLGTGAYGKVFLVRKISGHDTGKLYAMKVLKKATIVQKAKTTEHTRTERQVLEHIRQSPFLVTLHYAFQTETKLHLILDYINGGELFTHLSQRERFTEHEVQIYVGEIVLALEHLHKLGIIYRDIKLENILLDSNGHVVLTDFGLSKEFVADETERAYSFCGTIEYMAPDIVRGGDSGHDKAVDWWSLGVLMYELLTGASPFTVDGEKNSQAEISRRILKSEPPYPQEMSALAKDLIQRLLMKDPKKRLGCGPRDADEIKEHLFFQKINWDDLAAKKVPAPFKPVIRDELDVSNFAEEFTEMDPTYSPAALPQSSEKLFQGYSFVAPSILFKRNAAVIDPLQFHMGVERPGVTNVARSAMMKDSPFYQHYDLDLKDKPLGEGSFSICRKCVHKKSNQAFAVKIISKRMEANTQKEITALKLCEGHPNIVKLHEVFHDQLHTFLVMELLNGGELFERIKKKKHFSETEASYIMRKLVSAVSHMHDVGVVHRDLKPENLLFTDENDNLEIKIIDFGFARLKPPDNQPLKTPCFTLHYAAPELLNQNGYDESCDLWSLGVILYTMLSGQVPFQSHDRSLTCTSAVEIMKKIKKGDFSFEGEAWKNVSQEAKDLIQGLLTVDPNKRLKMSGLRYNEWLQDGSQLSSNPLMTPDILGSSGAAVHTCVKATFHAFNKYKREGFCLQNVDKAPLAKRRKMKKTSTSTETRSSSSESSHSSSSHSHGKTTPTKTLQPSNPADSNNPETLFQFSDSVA
Chain of Proto-oncogene tyrosine-protein kinase Src (P12931 2-536 limits assumed): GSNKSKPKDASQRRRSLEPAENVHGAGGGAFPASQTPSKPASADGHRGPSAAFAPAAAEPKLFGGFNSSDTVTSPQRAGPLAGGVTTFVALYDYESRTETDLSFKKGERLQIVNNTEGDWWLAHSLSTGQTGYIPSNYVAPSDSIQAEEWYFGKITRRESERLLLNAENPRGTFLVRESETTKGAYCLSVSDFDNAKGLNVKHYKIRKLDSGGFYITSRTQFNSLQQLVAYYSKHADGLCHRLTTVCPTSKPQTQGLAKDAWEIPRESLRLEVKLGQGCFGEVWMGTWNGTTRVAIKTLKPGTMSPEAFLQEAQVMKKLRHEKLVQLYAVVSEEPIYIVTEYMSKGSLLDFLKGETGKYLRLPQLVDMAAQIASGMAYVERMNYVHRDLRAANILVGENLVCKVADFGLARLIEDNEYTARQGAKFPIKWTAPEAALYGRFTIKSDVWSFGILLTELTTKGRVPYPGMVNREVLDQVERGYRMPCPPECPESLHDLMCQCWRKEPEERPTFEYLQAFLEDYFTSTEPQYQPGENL
Chain of Tyrosine-protein kinase ABL1 (P00519 whole entry): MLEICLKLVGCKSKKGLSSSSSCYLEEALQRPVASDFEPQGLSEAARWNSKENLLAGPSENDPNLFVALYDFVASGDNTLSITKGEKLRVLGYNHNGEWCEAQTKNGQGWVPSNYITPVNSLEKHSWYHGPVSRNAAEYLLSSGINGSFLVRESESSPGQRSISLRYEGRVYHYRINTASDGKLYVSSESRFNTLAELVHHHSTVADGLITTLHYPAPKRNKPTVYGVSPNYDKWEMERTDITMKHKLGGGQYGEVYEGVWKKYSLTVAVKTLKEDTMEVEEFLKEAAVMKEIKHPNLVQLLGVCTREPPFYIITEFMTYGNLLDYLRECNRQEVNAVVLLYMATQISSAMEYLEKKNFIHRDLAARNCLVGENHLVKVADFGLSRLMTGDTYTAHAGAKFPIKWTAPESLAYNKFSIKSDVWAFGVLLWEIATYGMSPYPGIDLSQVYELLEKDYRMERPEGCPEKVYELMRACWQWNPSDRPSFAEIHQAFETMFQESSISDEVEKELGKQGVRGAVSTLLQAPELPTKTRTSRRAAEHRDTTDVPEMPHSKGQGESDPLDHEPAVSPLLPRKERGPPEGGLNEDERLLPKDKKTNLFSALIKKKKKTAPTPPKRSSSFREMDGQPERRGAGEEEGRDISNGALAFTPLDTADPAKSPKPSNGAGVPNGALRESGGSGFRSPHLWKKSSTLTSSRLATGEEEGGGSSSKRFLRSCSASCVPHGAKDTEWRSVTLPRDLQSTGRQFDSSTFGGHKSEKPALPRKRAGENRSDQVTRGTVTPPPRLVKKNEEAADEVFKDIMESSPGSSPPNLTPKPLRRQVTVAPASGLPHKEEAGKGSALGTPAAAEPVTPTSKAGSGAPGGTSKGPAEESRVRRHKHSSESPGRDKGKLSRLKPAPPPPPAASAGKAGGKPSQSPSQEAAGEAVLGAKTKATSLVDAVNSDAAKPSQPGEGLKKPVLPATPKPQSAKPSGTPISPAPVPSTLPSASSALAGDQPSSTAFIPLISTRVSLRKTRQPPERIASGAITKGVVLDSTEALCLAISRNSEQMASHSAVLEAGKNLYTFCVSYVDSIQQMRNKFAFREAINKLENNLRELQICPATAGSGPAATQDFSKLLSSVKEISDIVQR

- IC50 [1]: > 1000 nM
- bioavailability [2]: < 1%
SMILES: CNc1nccc(-c2cccnc2Oc2ccc(NC(=O)c3ccccc3Nc3ccccc3)cc2)n1

- IC50 [3]: 503 nM
- IC50 [4]: 1350 nM
- IC50 [5]: 5750 nM
SMILES: CNc1nccc(-c2cccnc2Oc2ccc(NC(=O)c3cccc(C(F)(F)F)c3)cc2C)n1

- Activity (Aurora kinase B): Active
- IC50 [6]: > 25000 nM
- fraction unbound at 10 µM [7]: < 0.001
SMILES: CNc1nccc(-c2cccnc2Oc2ccc(Nc3nnc(-c4ccc(F)cc4)c4ccccc34)cc2)n1
- inhibition in vivo at 50 mg/kg (Mus musculus): ≥ 96%
